Reference: ChEMBL document CHEMBL1127645, “Synthesis, structure-activity relationships, and pharmacological evaluation of a series of fluorinated 3-benzyl-5-indolecarboxamides: identification of 4-[[5-[((2R)-2-methyl-4,4,4-trifluorobutyl)carbamoyl]-1-methyl indol- 3-yl]methyl]-3-methoxy-N-[(2-methylphenyl)sulfonyl]benzamide, a potent, …” (J Med Chem, 1994)

Assays:
[1] = Partition coefficient (logP); details: octanol/water
[2] = target: T1, Cysteinyl leukotriene receptor 1 (Cavia porcellus, UniProt Q2NNR5); test: Inhibition constant for displacement of [3H]LTD4 on guinea pig lung parenchymal membranes; format: tissue-based, Lung parenchyma
T1 sequence (Q2NNR5 whole entry): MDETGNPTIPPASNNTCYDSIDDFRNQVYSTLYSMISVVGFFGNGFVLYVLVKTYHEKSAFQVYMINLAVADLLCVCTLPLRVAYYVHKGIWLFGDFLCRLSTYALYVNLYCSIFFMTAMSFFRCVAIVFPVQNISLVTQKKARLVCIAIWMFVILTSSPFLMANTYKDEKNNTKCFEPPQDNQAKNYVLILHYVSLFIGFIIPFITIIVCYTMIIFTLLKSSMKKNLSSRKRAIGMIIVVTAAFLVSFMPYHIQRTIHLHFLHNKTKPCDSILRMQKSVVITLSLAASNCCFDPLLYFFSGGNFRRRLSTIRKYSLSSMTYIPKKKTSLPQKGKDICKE
In short: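 Guinea pig lung parenchymal membranes; competitive displacement of [3H]LTD4. Ki taken as mean of two experiments, each run in duplicate on separate membrane batches.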

[3] = target: T2, Cysteinyl leukotriene receptor 1 (Cavia porcellus) (UniProt Q2NNR5); test: Binding constant in guinea pig tracheal spirals with LTE4; format: tissue-based; details: Trachea
T2 sequence (whole entry): T1 sequence (Q2NNR5 whole entry)
In short: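 Guinea pig tracheal spirals contracted with LTE4 as agonist. Antagonist KB derived from concentration-response curves and reported as -log(KB) (pKB); n = number of concentration-response curves.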

[4] = target: T2, Cysteinyl leukotriene receptor 1 (Cavia porcellus); test: Effective dose for the inhibition of percent protection from LTD4-induced dyspnea in a conscious guinea pig administered through oral route; format: functional
In short: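 Conscious guinea pig dyspnea model with LTD4 challenge; percent protection from dyspnea plotted against dose (oral or intravenous). ED50 obtained by regression using at least three doses from the linear portion of the dose-response curve; SEM for percent protection was generally ≤25% at each dose.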

[5] = Compound was evaluated for the oral bioavailability in rat; format: ADME, organism-based; details: in vivo, read-out: Bioavailabiility
[6] = target: Histamine H1 receptor (Cavia porcellus) (UniProt P31389); test: Compound was evaluated for the selectivity of Histaminergic 1 receptor isolated from guinea pig ileum by displacing histamine; format: tissue-based
Sequence of Histamine H1 receptor (Cavia porcellus) (P31389 whole entry): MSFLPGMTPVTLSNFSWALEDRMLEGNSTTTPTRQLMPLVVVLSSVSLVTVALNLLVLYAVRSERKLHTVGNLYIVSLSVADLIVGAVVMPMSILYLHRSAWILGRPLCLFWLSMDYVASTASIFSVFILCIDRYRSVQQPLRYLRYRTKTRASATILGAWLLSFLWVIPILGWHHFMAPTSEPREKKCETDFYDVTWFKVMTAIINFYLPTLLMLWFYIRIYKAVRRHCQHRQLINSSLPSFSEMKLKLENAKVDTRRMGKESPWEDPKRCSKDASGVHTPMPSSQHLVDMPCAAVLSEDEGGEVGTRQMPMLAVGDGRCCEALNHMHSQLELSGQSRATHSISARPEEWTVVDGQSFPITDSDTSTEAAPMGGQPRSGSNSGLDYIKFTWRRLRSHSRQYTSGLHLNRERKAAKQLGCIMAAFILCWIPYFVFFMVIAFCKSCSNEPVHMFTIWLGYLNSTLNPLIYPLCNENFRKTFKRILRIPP
In short: (§1)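 Isolated-tissue functional selectivity screen, run at a single standard concentration of 10 μM, recording any change in the response to the receptor agonist.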

[7] = Compound was evaluated for clearance in rat; format: ADME, organism-based; details: in vivo
[8] = target: Prostaglandin E2 receptor EP2 subtype (Homo sapiens) (UniProt P43116); test: Compound was evaluated for the selectivity of Prostaglandin 2 receptors isolated from guinea pig ileum by displacing PGE-2; format: tissue-based; details: Cavia porcellus; Trachea; in the assay text read “guinea pig trachea” for “guinea pig ileum”; target entry is the homologue from another species; in short: as §1
Sequence of Prostaglandin E2 receptor EP2 subtype (Homo sapiens) (P43116 whole entry): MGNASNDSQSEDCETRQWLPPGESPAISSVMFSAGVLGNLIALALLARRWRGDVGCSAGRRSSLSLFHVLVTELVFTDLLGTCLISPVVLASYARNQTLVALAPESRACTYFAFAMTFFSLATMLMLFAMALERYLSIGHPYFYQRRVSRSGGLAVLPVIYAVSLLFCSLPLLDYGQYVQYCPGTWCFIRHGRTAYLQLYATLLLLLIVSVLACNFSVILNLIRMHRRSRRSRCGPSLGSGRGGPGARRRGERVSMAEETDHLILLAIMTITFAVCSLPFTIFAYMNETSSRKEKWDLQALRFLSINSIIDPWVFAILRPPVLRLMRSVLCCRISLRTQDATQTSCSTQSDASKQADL

[9] = Compound was evaluated for the oral bioavailability in dog; format: ADME, organism-based, Canis lupus familiaris; details: in vivo, read-out: Bioavailabiility
[10] = system: Cysteinyl leukotriene receptor (Cavia porcellus); test: Inhibition of percent protection from LTD4-induced dyspnea in a conscious guinea pig administered intravenously
[11] = target: T3, Prostaglandin E2 receptor EP1 subtype (Homo sapiens) (UniProt P34995); test: Compound was evaluated for the selectivity of Prostaglandin 1 receptors isolated from guinea pig ileum by displacing PGE-2; details: Cavia porcellus, target entry is the homologue from another species
T3 sequence (whole entry): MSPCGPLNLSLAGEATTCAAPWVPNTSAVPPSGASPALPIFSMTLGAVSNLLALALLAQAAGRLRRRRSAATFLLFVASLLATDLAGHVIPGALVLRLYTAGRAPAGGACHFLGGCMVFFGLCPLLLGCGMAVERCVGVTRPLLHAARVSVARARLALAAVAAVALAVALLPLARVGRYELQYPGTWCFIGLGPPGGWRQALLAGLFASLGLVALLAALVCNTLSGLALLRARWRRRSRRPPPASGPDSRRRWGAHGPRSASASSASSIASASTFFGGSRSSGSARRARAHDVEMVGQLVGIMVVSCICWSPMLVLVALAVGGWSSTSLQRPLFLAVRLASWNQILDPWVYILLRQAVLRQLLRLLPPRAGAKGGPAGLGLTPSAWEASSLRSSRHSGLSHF

[12] = Clearance in guinea pig; format: ADME, organism-based, Cavia porcellus; details: in vivo
[13] = target: Muscarinic acetylcholine receptor (Homo sapiens) (UniProt P20309+P08173+P11229+P08172+P08912); test: Compound was evaluated for the selectivity of Muscarinic receptors isolated from guinea pig ileum by displacing acetylcholine; format: tissue-based; details: Cavia porcellus, target entry is the homologue from another species; in short: as §1
[14] = (§2) ED50 (p.o.) / ED50 (i.v.) ratio of the compound; format: functional
In short: (§3)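 Ratio of oral ED50 to intravenous ED50 from the conscious guinea pig LTD4-induced dyspnea model, used as an index of oral bioavailability.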

[15] = target: Beta-1 adrenergic receptor (Cavia porcellus) (UniProt B0FL73); test: Compound was evaluated for the selectivity of Beta 1 adrenergic receptors isolated from guinea pig right atrium by displacing isoproterenol; format: functional, tissue-based; details: Cardiac atrium; in short: as §1
Sequence of Beta-1 adrenergic receptor (Cavia porcellus) (B0FL73 1-467): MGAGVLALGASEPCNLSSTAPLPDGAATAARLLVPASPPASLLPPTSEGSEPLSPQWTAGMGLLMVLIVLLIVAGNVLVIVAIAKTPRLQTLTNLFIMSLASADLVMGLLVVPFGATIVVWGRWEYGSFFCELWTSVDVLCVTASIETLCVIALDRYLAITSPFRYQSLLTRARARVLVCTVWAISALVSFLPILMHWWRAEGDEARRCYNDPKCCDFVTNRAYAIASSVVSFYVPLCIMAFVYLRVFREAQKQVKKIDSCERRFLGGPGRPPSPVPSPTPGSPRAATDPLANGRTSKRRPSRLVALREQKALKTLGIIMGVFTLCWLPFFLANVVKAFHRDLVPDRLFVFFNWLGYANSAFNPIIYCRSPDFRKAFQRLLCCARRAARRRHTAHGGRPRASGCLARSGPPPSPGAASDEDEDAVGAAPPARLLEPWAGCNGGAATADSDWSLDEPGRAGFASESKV

[16] = target: Alpha-2 adrenergic receptor (Mus musculus) (UniProt P30545+Q01338+Q01337); test: Compound was evaluated for the selectivity of alpha 2 adrenergic receptors isolated from mouse vas deferens by displacing clonidine; format: functional, tissue-based; in short: as §1
[17] = target: T4, Thromboxane A2 receptor (Rattus norvegicus) (UniProt P34978); test: Compound was evaluated for the selectivity of Thromboxane 1 receptors isolated from rat aorta by displacing U-46,619; format: functional, tissue-based; in short: as §1
T4 sequence (whole entry): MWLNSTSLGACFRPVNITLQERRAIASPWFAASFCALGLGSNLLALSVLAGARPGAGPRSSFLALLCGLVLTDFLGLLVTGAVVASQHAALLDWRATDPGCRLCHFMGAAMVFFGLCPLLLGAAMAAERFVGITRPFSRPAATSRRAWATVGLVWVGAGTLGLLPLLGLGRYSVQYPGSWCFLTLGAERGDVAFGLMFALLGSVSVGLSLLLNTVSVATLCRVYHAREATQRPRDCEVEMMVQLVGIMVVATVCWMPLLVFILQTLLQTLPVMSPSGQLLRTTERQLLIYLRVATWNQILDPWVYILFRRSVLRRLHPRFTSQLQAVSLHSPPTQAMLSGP

[18] = Compound was evaluated for the clearance in dog; format: ADME, organism-based, Canis lupus familiaris; details: in vivo
[19] = Bioavailability in guinea pig; format: ADME, organism-based, Cavia porcellus; details: in vivo
Cavia porcellus [20] = test: as §2; format: functional; in short: as §3
[21] = Compound was evaluated for the clearance in rat; format: ADME, organism-based; details: in vivo
Rattus norvegicus = species on record: Rattus norvegicus; test: Compound was evaluated for the pharmacokinetic characters in Rat; format: ADME, organism-based; details: in vivo
Cavia porcellus [22] = test: Inhibition of protection from LTD4-induced dyspnea in a conscious guinea pig administered through oral route at a dose of 3 umol/kg; format: functional

Ki [2] [nM]	pKB [3]	ED50 [4] [µmol/kg]	ED50 [10] [µmol/kg]	Compound	Ratio (Cavia porcellus [20])	other results
	9.67	0.54		COc1cc(C(=O)NS(=O)(=O)c2ccccc2C)ccc1Cc1cn(C)c2ccc(NC(=O)OC3CCCC3)cc12		
0.42	10.1	1.14	0.022	COc1cc(C(=O)NS(=O)(=O)c2ccccc2C)ccc1Cc1cn(C)c2ccc(C(=O)NC[C@H](C)CC(F)(F)F)cc12		bioavailability [5]: 33%; pKB [6]: < 5; clearance [7]: 1.17 mL/min/kg; pKB [8]: < 5; bioavailability [9]: 38%; pKB [11]: 5.23; clearance [12]: 14.2 mL/min/kg; pKB [13]: < 5; Ratio [14]: 52; pKB [15]: < 5; pKB [16]: < 5; pKB [17]: < 5; clearance [18]: 5.17 mL/min/kg; bioavailability [19]: 15%
4.6				COc1cc(C(=O)NS(=O)(=O)c2ccccc2C)ccc1Cc1cn(C)c2ccc(C(=O)NCC3(CC(F)(F)F)CC3)cc12		
2.4	9.3	2.5		CCC(CNC(=O)c1ccc2c(c1)c(Cc1ccc(C(=O)NS(=O)(=O)c3ccccc3Br)cc1OC)cn2C)CC(F)(F)F (stereo not given)		
0.38	10.1	1.42	0.011	CCn1cc(Cc2ccc(C(=O)NS(=O)(=O)c3ccccc3C)cc2OC)c2cc(C(=O)NCC(C)CC(F)(F)F)ccc21 (stereo not given)	129	
7.5	8.7			COc1cc(C(=O)NS(=O)(=O)c2ccccc2C)ccc1Cc1cn(C)c2ccc(C(=O)NCCCC(F)(F)F)cc12		
5.2	8.7	20	1.39	CCC(C)CNC(=O)c1ccc2c(c1)c(Cc1ccc(C(=O)NS(=O)(=O)c3ccccc3C)cc1OC)cn2C (stereo not given)	14	logP [1]: 5.85
7.7				COc1cc(C(=O)NS(=O)(=O)c2ccccc2C)ccc1Cn1ccc2ccc(C(=O)NCC(C)CC(F)(F)F)cc21 (stereo not given)		

The remaining lines, values behind:

Compound	Ki [2] [nM]	pKB [3]	ED50 [4] [µmol/kg]	ED50 [10] [µmol/kg]	Ratio (Cavia porcellus [20])	other results
COc1cc(C(=O)NS(=O)(=O)c2ccccc2C)ccc1Cc1cn(C)c2ccc(C(=O)NCC(C)C(F)(F)F)cc12 (stereo not given)	12					logP [1]: 5.89
COc1cc(C(=O)NS(=O)(=O)c2ccccc2Cl)ccc1Cc1cn(C)c2ccc(C(=O)NCC(C)CC(F)(F)F)cc12 (stereo not given)	0.57	9.7	2.5	0.024	110	
CCC(CNC(=O)c1ccc2c(c1)c(Cc1ccc(C(=O)NS(=O)(=O)c3ccccc3C)cc1OC)cn2CC)C(F)(F)F (stereo not given)	5.3	9				
COc1cc(C(=O)NS(=O)(=O)c2ccccc2C)ccc1Cc1cn(C)c2ccc(C(=O)NCC(C)CC(F)(F)F)cc12 (stereo not given)	0.57	9.93	1.44	0.036	40	bioavailability [5]: 33%; logP [1]: 6.18; clearance [12]: 12.3 mL/min/kg; clearance [21]: 1.83 mL/min/kg; bioavailability [19]: 12%
CCC(CNC(=O)c1ccc2c(c1)c(Cc1ccc(C(=O)O)cc1OC)cn2C)CC(F)(F)F (stereo not given)						logP [1]: 5.53
COc1cc(C(=O)NS(=O)(=O)c2ccccc2C)ccc1Cc1cn(C)c2ccc(C(=O)NC[C@@H](C)CC(F)(F)F)cc12	1.45	9.28	3.73	0.047	79	clearance [7]: 1.67 mL/min/kg; Pharmacokinetic (Rattus norvegicus): 23%
COc1cc(C(=O)NS(=O)(=O)c2ccccc2C)ccc1Cc1cn(C)c2ccc(C(=O)NCC3CC(F)(F)C(F)(F)C3)cc12	1.3	8.6				inhibition in vivo at 3 µmol/kg (Cavia porcellus [22]): 11%
COc1cc(C(=O)NS(=O)(=O)c2ccccc2Cl)ccc1Cn1ccc2ccc(C(=O)NCC(C)CC(F)(F)F)cc21 (stereo not given)	4.2	8.9				
